Measured values from ChEMBL document CHEMBL1629659, “Bronchopulmonary disposition of micafungin in healthy adult volunteers” (Antimicrob Agents Chemother, 2009).
Numbered stars: 1 amine (or outer) side, 2 acyl side, 3 side chain; on linkers, the order of the positions; unused ones are H or OH. Bridge positions count the residues as written; N and C are the ends. Square brackets hold non-standard residues; d marks the D form. Peptide text beside a SMILES is read from it. * marks the point of attachment. hTyr(3S-OH,4S-OH,3'-OSO3H) = N[C@H](C(=O)O)[C@H](O)[C@@H](O)c1ccc(O)c(OS(=O)(=O)O)c1; Orn(4R-OH,5R-OH) = O=C([C@H](C[C@@H](O)[C@@H](O)N[*:3])N[*:1])[*:2]; Pro(3S-OH,4S-Me) = C[C@H]1CN[C@H](C(=O)O)[C@H]1O; X1 = CCCCCOc1ccc(-c2cc(-c3ccc(C(=O)*)cc3)no2)cc1; Gln(3R-OH) = NC(=O)C[C@@H](O)[C@H](N)C(=O)O; Hyp = O=C(O)[C@@H]1C[C@@H](O)CN1

Legend:
[1] = Ratio of Cmax to MEC for Aspergillus; assay type: functional
[2] = Penetration ratio, ratio of AUC for alveolar macrophage cells of healthy human to AUC for human plasma; assay type: ADME, cell-based; settings: read-out: Ratio AUC
Outline: (§1)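 Penetration was expressed as composite AUC0-24 in ELF or alveolar cells (urea-dilution-corrected BAL data, trapezoidal rule) divided by plasma AUC0-24 (noncompartmental). Subjects received 150 mg IV daily for three doses.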

[3] = Drug concentration in Alveolar macrophage cells of healthy human at 150 mg, iv […] measured after 12 hrs of third postdose by urea dilution method; assay type: ADME, organism-based; settings: read-out: Drug uptake
Outline: (§2)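 The first aspirate was discarded and the rest pooled. Cells were pelleted and lysed. Drug in BAL fluid and pellet was measured by HPLC. Urea in BAL and plasma was measured by colorimetric enzymatic assay. ELF and alveolar-cell levels were derived by urea dilution.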

[4] = Drug concentration in Alveolar macrophage cells of healthy human at 150 mg, iv […] measured after 4 hrs of third postdose by urea dilution method; assay type: ADME, organism-based; settings: read-out: Drug uptake; outline: as §2
[5] = Drug concentration in Alveolar macrophage cells of healthy human at 150 mg, iv […] measured after 24 hrs of third postdose by urea dilution method; assay type: ADME, organism-based; settings: read-out: Drug uptake; outline: as §2
[6] = AUC ( 0 to 24 hrs) in healthy human plasma at 150 mg, […]; assay type: ADME, organism-based; set-up: dose 150 mg, time < 24 hr, route intravenous; settings: iv
Outline: (§3)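 Fifteen healthy adults received micafungin 150 mg IV, infused over 1 h every 24 h, for three doses. Blood was drawn before the third dose, at end of infusion (1 h), and 4, 12 and 24 h after the third dose. Plasma levels were measured by validated HPLC (linear 0.05–25.0 μg/ml). Parameters came from noncompartmental analysis over the 24-h dosing interval.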

[7] = Penetration ratio, ratio of AUC for human epithelial lining fluid to AUC for human plasma; assay type: ADME; settings: read-out: Ratio AUC; outline: as §1
[8] = Drug concentration in healthy human plasma at 150 mg, iv QD measured after 24 hrs of third postdose by high-pressure liquid chromatography method; settings: read-out: Drug uptake
[9] = Drug concentration in healthy human epithelial lining fluid at 150 mg, iv […] measured after 24 hrs of third postdose by urea dilution method; assay type: ADME, organism-based; settings: read-out: Drug uptake; outline: as §2
[10] = AUC ( 0 to 24 hrs) in healthy human epithelial lining fluid at 150 mg, iv […]; assay type: ADME, organism-based; set-up: dose 150 mg, time < 24 hr, route intravenous
Outline: (§4)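 Steady-state ELF and alveolar-cell concentrations were derived by urea dilution from BAL, with one bronchoscopy per subject at 4, 12 or 24 h after the third 150 mg IV dose (five subjects per time). A composite AUC over 0–24 h was calculated across subjects by the trapezoidal rule.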

[11] = Volume of distribution in healthy human plasma at 150 mg, iv […]; assay type: ADME, organism-based; outline: as §3
[12] = Drug concentration in healthy human epithelial lining fluid at 150 mg, iv QD measured after 4 hrs of third postdose by urea dilution method; settings: read-out: Drug uptake
[13] = Half life in healthy human plasma at 150 mg, iv […]; assay type: ADME, organism-based; outline: as §3
[14] = Drug concentration in healthy human plasma at 150 mg, iv QD measured after 4 hrs of third postdose by high-pressure liquid chromatography method; settings: read-out: Drug uptake
Plasma [15] = assay: Plasma protein binding in healthy human; assay type: ADME, cell-free
[16] = Plasma concentration in healthy human at 150 mg, iv […] measured after 24 hrs of third postdose; assay type: ADME, organism-based
Outline: (§5)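 Healthy volunteers (n=15) were given 150 mg micafungin IV over 1 h every 24 h for three doses. Plasma was sampled before and after the third dose (0, 1, 4, 12, 24 h). Quantitation used modified, validated HPLC with a standard curve linear over 0.05–25.0 μg/ml. Interday CV was ≤11.3% and intraday CV <18%.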

Plasma [17] = assay: Plasma concentration in healthy human at 150 mg, iv […] measured before third dose; assay type: ADME, organism-based; settings: in vivo; outline: as §5
Aspergillus fumigatus [18] = assay: Antimicrobial activity against germinated Aspergillus fumigatus conidia; assay type: functional; settings: read-out: MEC
[19] = AUC ( 0 to 24 hrs) in Alveolar macrophage cells of healthy human at 150 mg, iv […]; assay type: ADME, organism-based; set-up: time < 24 hr, dose 150 mg, route intravenous; outline: as §4
[20] = Drug concentration in healthy human plasma at 150 mg, iv QD measured after 12 hrs of third postdose by high-pressure liquid chromatography method; settings: read-out: Drug uptake
Aspergillus fumigatus [21] = assay: Antimicrobial activity against non-germinated Aspergillus fumigatus conidia; assay type: functional; settings: read-out: MEC
[22] = Cmax in healthy human plasma at 150 mg, iv […]; assay type: ADME, organism-based; set-up: dose 150 mg, route intravenous; outline: as §3
[23] = Clearance at steady state in healthy human plasma at 150 mg, iv […]; assay type: ADME, organism-based; outline: as §3
[24] = Drug concentration in healthy human epithelial lining fluid at 150 mg, iv QD measured after 12 hrs of third postdose by urea dilution method; settings: read-out: Drug uptake

## CCCCCOc1ccc(-c2cc(-c3ccc(C(=O)N[C@H]4C[C@@H](O)[C@@H](O)NC(=O)[C@@H]5[C@@H](O)[C@@H](C)CN5C(=O)[C@H]([C@H](O)CC(N)=O)NC(=O)[C@H]([C@H](O)[C@@H](O)c5ccc(O)c(OS(=O)(=O)O)c5)NC(=O)[C@@H]5C[C@@H](O)CN5C(=O)[C@H]([C@@H](C)O)NC4=O)cc3)no2)cc1 [MICAFUNGIN] (X1-[Orn(4R-OH,5R-OH)]T[Hyp][hTyr(3S-OH,4S-OH,3'-OSO3H)][Gln(3R-OH)][Pro(3S-OH,4S-Me)]; lactam 1-C)
[1]
  Ratio: 10
[2]
  Kp: 106
[3]
  concentration at 12 h: 8400 ng/mL
[4]
  concentration at 4 h: 10400 ng/mL
[5]
  concentration at 24 h: 14600 ng/mL
[6]
  AUC at 24 h: 220 µg·h/mL
[7]
  Kp: 5
[8]
  concentration at 24 h: 4800 ng/mL
[9]
  concentration at 24 h: 430 ng/mL
[10]
  AUC at 24 h: 10.2 µg·h/mL
[11]
  Vd: 15 L
[12]
  concentration at 4 h: 520 ng/mL
[13]
  half-life: 14.7 h
[14]
  concentration at 4 h: 14800 ng/mL
Plasma [15]
  PPB: 99%
[16]
  concentration at 24 h: 4670 ng/mL
Plasma [17]
  Cp: 4280 ng/mL
Aspergillus fumigatus [18]
  minimal effective concentration: 0.25 µg/mL
[19]
  AUC at 24 h: 234 µg·h/mL
[20]
  concentration at 12 h: 7400 ng/mL
Aspergillus fumigatus [21]
  minimal effective concentration: 0.06 µg/mL
[22]
  Cmax: 19100 ng/mL
[23]
  clearance: 11.7 mL/min
[24]
  concentration at 12 h: 440 ng/mL
